These results are taken from ChEMBL document CHEMBL4007443, “Discovery of Potent Human Glutaminyl Cyclase Inhibitors as Anti-Alzheimer's Agents Based on Rational Design” (J Med Chem, 2017).

Activity calls are given as the source filed them. No cut-off for these calls is given here.

For data set [1], the species on record is Mus musculus. The following applies: ICR, 25 mg/kg.
Data set [2] in a line: Cytotoxicity against mouse HT22 cells assessed as cell viability at 10 uM after 18 hrs by MTT assay. The format is cell-based, HT-22. The settings on record: read-out: Activity. A digest of the protocol:
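HT-22 mouse hippocampal cells grown in DMEM with 10% FBS at 37 °C, 5% CO2. Cells seeded at 5000/well the day before and exposed to compound at 10 µM for 18 h at 37 °C. MTT added for 3 h, formazan dissolved in DMSO, absorbance read at 570 nm. Viability expressed relative to vehicle control (100%).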
(In general: Tetrazolium assays rely on reduction of a dye to a coloured formazan, in cell work by metabolically active cells.)

Data set [3] concerns Mus musculus. The data set can be described thus: Antialzheimer activity in human amyloid beta (3 to 40) induced acute ICR mouse Alzheimer's disease mouse model assessed as inhibition of amyloid beta (N3pE to 40) formation in brain at 10 mM, icv by sandwich ELISA. Type of data set: functional. A digest of the protocol:
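Acute model: male ICR mice, 5 weeks old (25 g, n = 4), anaesthetized and given 5 µg human Aβ3-40 in 5 µL PBS by stereotaxic injection into deep cortex/hippocampus (AP -2.0, ML 1.2, DV 1.0 mm from bregma). Inhibitor given by the same intracerebral route or i.p. Brain extracts taken next day; Aβ N3pE-40 quantified by sandwich ELISA. Percent inhibition is relative to vehicle; one-way ANOVA with Bonferroni.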

The species entered for data set [4] is Mus musculus. Put plainly: animal or person. The settings on record: ICR, ip, read-out: INH.
For data set [5], the system named is Mus musculus. Put plainly: Cognition enhancement activity in 5XFAD Alzheimer's disease mouse model assessed as increase in duration of time spent in target quadrant administered intraperitoneally starting from 19 to 34 weeks of age by Morris water maze test. The format is functional. The method in brief:
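Male 5XFAD mice (n = 6 vehicle, n = 6 treated) received the compound i.p. from 19 weeks of age for 3 months, housed singly on a 12:12 h light cycle. Morris water maze: four hidden-platform training trials per day for 5 days, scoring escape latency. Probe trial 24 h later with the platform removed, scoring time in the target quadrant.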

Data set [6] addresses Glutaminyl-peptide cyclotransferase (Mus musculus, UniProt Q9CYK2). Put plainly: Inhibition of mouse glutaminyl cyclase assessed as reduction in conversion of H-Gln-AMC hydrobromide to pGlu-AMC preincubated with substrate for 10 mins followed by enzyme addition by pGAPase coupled fluorometry.
Data set [7] concerns Mus musculus. The data set can be described thus: Toxicity in APP/PS1 transgenic Alzheimer's disease mouse model administered via icv for 3 weeks. The following applies: in vivo, icv_or_intrathecal, 504 h.
The nature of data set [8]: Stability in mouse liver microsomes assessed as compound remaining after 30 mins. Type of data set: ADME, microsome. The settings on record: read-out: Stability. For orientation: Liver microsomes are vesicles of endoplasmic reticulum, rich in cytochrome P450 enzymes.

Chain of Glutaminyl-peptide cyclotransferase (Q9CYK2 whole entry): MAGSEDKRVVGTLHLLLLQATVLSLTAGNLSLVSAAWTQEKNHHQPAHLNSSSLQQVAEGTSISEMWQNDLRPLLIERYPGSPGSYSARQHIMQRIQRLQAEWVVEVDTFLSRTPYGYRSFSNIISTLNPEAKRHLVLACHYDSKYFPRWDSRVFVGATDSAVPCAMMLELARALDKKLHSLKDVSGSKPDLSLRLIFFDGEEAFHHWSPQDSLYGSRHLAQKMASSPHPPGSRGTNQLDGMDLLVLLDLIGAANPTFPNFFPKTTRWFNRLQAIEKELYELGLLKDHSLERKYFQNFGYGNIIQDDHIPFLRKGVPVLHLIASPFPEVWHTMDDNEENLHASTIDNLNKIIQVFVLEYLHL

`COc1cc(NC(=S)NCCCn2cncc2C)ccc1OCCCN`: in data set [1], the inhibition result is “inactive”. The viability at 18 h, 10 µM in data set [2] turned out to be 100%. Moreover, in data set [3], the “inhibition (INH)” value was determined as 64.6%.

For `COc1cc(NC(=S)NCCCn2cncc2C)ccc1OCCN1CCNCC1`, the viability at 18 h, 10 µM in data set [2] is 100%. Besides, the inhibition in vivo at 25 mg/kg in data set [4] is 3.6%. Moreover, in data set [3], the “inhibition (INH)” value turned out to be 77.2%.

Take `COc1cc(NC(=S)NCCCn2cncc2C)ccc1OCCCCc1ccnc(N)c1`: in data set [5], the outcome was Active. The viability at 18 h, 10 µM in data set [2] was 100%. Further, in data set [6], the IC50 – broadly, the concentration at which inhibition is half-maximal – came to 12.6 nM. For the same compound, in data set [4], the inhibition in vivo at 25 mg/kg is 54.7%. Moreover, the “inhibition (INH)” value in data set [3] was determined as 66.1%. Also, in data set [7], the Activity entry is on record as “Non-Toxic”. The remaining at 0.5 h in data set [8] was 50%.

Turning to `COc1ccc(NC(=S)NCCCn2cncc2C)cc1OC`, in data set [1], the inhibition entry is “inactive”. In addition, the viability at 18 h, 10 µM in data set [2] amounted to 100%. For the same compound, the IC50 in data set [6] came to 21.5 nM. For the same compound, the “inhibition (INH)” value in data set [3] is 41.6%.

`COc1cc(NC(=S)NCCCn2cncc2C)ccc1OCCc1ccnc(N)c1`: in data set [2], the viability at 18 h, 10 µM is 100%. For the same compound, in data set [3], the “inhibition (INH)” value was 38%.

Turning to `COc1cc(NC(=S)NCCCn2cncc2C)ccc1OCCCCN(C)C`, the viability at 18 h, 10 µM in data set [2] amounted to 100%. Moreover, in data set [3], the “inhibition (INH)” value is listed as 35.7%.

Consider `COc1cc(NC(=S)NCCCn2cncc2C)ccc1OCCC1CCN(C)CC1`, for which the viability at 18 h, 10 µM in data set [2] was found to be 100%. Also, in data set [3], the “inhibition (INH)” value came to 18.7%.

Consider `COc1cc(NC(=S)NCCCn2cncc2C)ccc1OCCCCNc1ncccn1`, for which, in data set [2], the viability at 18 h, 10 µM stood at 100%. Besides, in data set [3], the “inhibition (INH)” value came to 27.3%.

With `COc1cc(NC(=S)NCCCn2cncc2C)ccc1OCCCCN1CCNCC1`, the viability at 18 h, 10 µM in data set [2] was 100%. For the same compound, the “inhibition (INH)” value in data set [3] is reported as 29.2%.
